According to ChEMBL document CHEMBL2346555, “Efficacious cyclic N-acyl O-amino phenol duocarmycin prodrugs” (J Med Chem, 2013):
Blank lines part the entries; values can stand above or below the compound they belong to. Activity calls are given as the source filed them. No cut-off for these calls is given here.

Assays:
L1210 [1] = assay: Cytotoxicity against mouse L1210 cells assessed as growth inhibition after 72 hrs by phosphatase assay; type: functional, cell-based
Outline: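 L1210 mouse leukemia cells were seeded at 30,000 cells/mL in DMEM with 10% FBS and grown 24 h at 37 °C, 5% CO2. DMSO dilutions were then added at six concentrations between 0–100 or 0–1000 nM, in duplicate, for 72 h. Read-out: phosphatase substrate in 0.1 M NaOAc pH 5.5 with 0.1% Triton X-100, 5 min at 37 °C, stopped with NaOH, A405. IC50 is the average of ≥4 determinations.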

[2] = Hypoxic cytotoxicity ratio of IC50 for human PC3MM2 cell under aerobic condition to IC50 for human PC3MM2 cells under hypoxic condition; type: functional
[3] = Cytotoxicity against human PC3MM2 cells assessed as growth inhibition under hypoxic condition after 72 hrs by SRB assay; type: functional, cell-based; settings: PC3MM2, 72 h
Outline: (§1)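 Before the assay, A549 and PC3/MM2 cells were adapted for one week under hypoxia (37 °C, 5% CO2, 0.5% O2), subcultured twice; viability was checked by trypan blue. Cells were plated, held 24 h aerobic (37 °C, 5% CO2) or hypoxic, then exposed 72 h to 10 concentrations. SRB read-out per NCI DTP. Growth = [(Ti − Tz)/(C − Tz)] × 100%. IC50 by sigmoidal nonlinear regression, n = 3 independent experiments.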

[4] = Cytotoxicity against human PC3MM2 cells assessed as growth inhibition under aerobic condition after 72 hrs by SRB assay; type: functional, cell-based; settings: PC3MM2, 72 h; outline: as §1
A549 [5] = assay: Cytotoxicity against human A549 cells assessed as growth inhibition under hypoxic condition after 72 hrs by SRB assay; type: functional, cell-based; settings: A549, 72 h; outline: as §1
A549 [6] = assay: Hypoxic cytotoxicity ratio of IC50 for human A549 cell under aerobic condition to IC50 for human A549 cells under hypoxic condition; type: functional
A549 [7] = assay: Cytotoxicity against human A549 cells assessed as growth inhibition under aerobic condition after 72 hrs by SRB assay; type: functional, cell-based; settings: A549, 72 h; outline: as §1
Neurospora discreta [8] = assay: Induction of Neurospora discreta w794 [5-32P]-DNA alkylation assessed as thermal-induced strand cleavage at 1 x 10^-3 M incubated for 2 hrs at 23 degC followed by thermolysis at 100 degC for 30 mins measured after 12 to 48 hrs by PAGE/autoradiographic analysis in presence of L-glutathione; settings: in the assay text read “1 x 10^-5 M” for “1 x 10^-3 M”
Outline: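 Agent first held with 1 M L-glutathione at 37 °C for 12 or 48 h to cause reductive activation. It was then incubated with 5′-32P-labelled w794 DNA at 23 °C for 2 h, and unbound agent was removed by EtOH precipitation. Thermolysis followed at 100 °C for 30 min, then 8% denaturing PAGE and autoradiography against Sanger sequencing lanes.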

Neurospora discreta [9] = assay: Induction of Neurospora discreta w794 [5-32P]-DNA alkylation assessed as thermal-induced strand cleavage at 1 x 10^-3 M incubated for 2 hrs at 23 degC followed by thermolysis at 100 degC for 30 mins measured after 12 to 24 hrs by PAGE/autoradiographic analysis in absence of L-glutathione
Outline: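 Agent incubated with 5′-32P-labelled w794 DNA at 23 °C for 2 h; unbound agent removed by EtOH precipitation. Thermolysis at 100 °C for 30 min induced strand cleavage at alkylation sites. Read-out by 8% denaturing PAGE and autoradiography, alongside Sanger G, C, A and T sequencing lanes and untreated control DNA. No glutathione present.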

Neurospora discreta [10] = assay: Induction of Neurospora discreta w794 [5-32P]-DNA alkylation assessed as thermal-induced strand cleavage at 1 x 10^-5 M incubated for 2 hrs at 23 degC followed by thermolysis at 100 degC for 30 mins measured after 12 to 24 hrs by PAGE/autoradiographic analysis in presence of L-glutathione
Neurospora discreta [11] = assay: Induction of Neurospora discreta w794 [5-32P]-DNA alkylation assessed as thermal-induced strand cleavage at 1 x 10^-5 M incubated for 2 hrs at 23 degC followed by thermolysis at 100 degC measured after 30 mins by PAGE/autoradiographic analysis in absence of L-glutathione
Outline: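 Labeled DNA was incubated with agent for 2 h at 23 °C. Unbound agent was removed by EtOH precipitation, then thermolysis for 30 min at 100 °C, 8% denaturing PAGE and autoradiography, with Sanger G, C, A, T lanes as markers. In the glutathione arm, agent at 1 × 10−5 M was first held at 37 °C with 1 M L-glutathione for 12 or 48 h.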

[12] = Fraction unbound in mouse plasma; type: ADME, cell-free
[13] = Half life in mouse plasma
Neurospora discreta [14] = assay: Induction of Neurospora discreta w794 [5-32P]-DNA alkylation thermal-induced strand cleavage at 1 x 10^-2 M incubated for 48 hrs at 23 degC followed by thermolysis at 100 degC measured after 30 mins by PAGE/autoradiographic analysis
[15] = Half life of the compound in phosphate buffer at pH 7
[16] = Half life in human plasma
[17] = Fraction unbound in human plasma; type: ADME, cell-free
[18] = Stability of the compound in H2, Pd/C, MeOH, at 23 degC after 1 hr; type: physicochemical
[19] = Stability of the compound in Mo(CO)6, MeCN/H2O after 3 hrs; type: physicochemical
[20] = Half life of the compound in HCl/EtOAc at 23 degC; type: physicochemical
Mus musculus [21] = assay: Toxicity in B6D2F1 mouse allografted with mouse L1210 cells assessed as mortality at 60 ug/kg, ip tid administered on day 1 to 9 measured after 366 days; type: organism-based; settings: in vivo, 0.06 mg/kg, 8784 h
Outline: (§2)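 Syngeneic L1210 cells (1 × 10^6) were given i.p. to B6D2F1 mice on day 0; 10 per group. Compound in 100% DMSO was injected i.p. on days 1, 5 and 9. Animals were monitored daily and weighed twice weekly, with the study extended to 366 days. Deaths from drug toxicity were recorded.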

L1210 [22] = assay: Antitumor activity against mouse L1210 cells allografted in B6D2F1 mouse assessed as mean survival period at 200 ug/kg, ip tid administered on day 1 to 9 measured after 366 days relative to vehicle-treated control; type: functional
Outline: (§3)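 L1210 cells (1 × 10^6) injected i.p. into B6D2F1 mice on day 0; 10 mice per group, randomized to vehicle or treatment. Dosing in 100% DMSO i.p. on days 1, 5 and 9 at 60–2500 μg/kg/inj. Animals were monitored daily and weighed twice weekly, with follow-up extended to 366 days. T/C = total survival days of the treated group ÷ total survival days of the control group × 100.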

L1210 [23] = assay: Antitumor activity against mouse L1210 cells allografted in B6D2F1 mouse assessed as mean survival period at 2500 ug/kg, ip tid administered on day 1 to 9 measured after 366 days relative to vehicle-treated control; type: functional; outline: as §3
L1210 [24] = assay: Antitumor activity against mouse L1210 cells allografted in B6D2F1 mouse assessed as mean survival period at 1000 ug/kg, ip tid administered on day 1 to 9 measured after 366 days relative to vehicle-treated control; type: functional; outline: as §3
L1210 [25] = assay: Antitumor activity against mouse L1210 cells allografted in B6D2F1 mouse assessed as mean survival period at 500 ug/kg, ip tid administered on day 1 to 9 measured after 366 days relative to vehicle-treated control; type: functional; outline: as §3
L1210 [26] = assay: Antitumor activity against mouse L1210 cells allografted in B6D2F1 mouse assessed as mean survival period at 60 ug/kg, ip tid administered on day 1 to 9 measured after 366 days relative to vehicle-treated control; type: functional; outline: as §3
Neurospora discreta [27] = assay: Induction of Neurospora discreta w794 [5-32P]-DNA alkylation assessed as thermal-induced strand cleavage at 1 x 10^-3M incubated for 48 hrs at 23 degC followed by thermolysis at 100 degC for 30 mins measured after 12 to 48 hrs by PAGE/autoradiographic analysis in presence of L-glutathione
Neurospora discreta [28] = assay: Induction of Neurospora discreta w794 [5-32P]-DNA alkylation assessed as thermal-induced strand cleavage at 1 x 10^-5 M to 1 X 10^-4 M incubated for 48 hrs at 23 degC followed by thermolysis at 100 degC measured after 30 mins by PAGE/autoradiographic analysis
Mus musculus [29] = assay: Toxicity in B6D2F1 mouse allografted with mouse L1210 cells assessed as mortality at 100 to 250 ug/kg, ip tid administered on day 1 to 9 measured after 366 days; type: organism-based; settings: in vivo, 8784 h; outline: as §2
L1210 [30] = assay: Antitumor activity against mouse L1210 cells allografted in B6D2F1 mouse assessed as mean survival period at 250 ug/kg, ip tid administered on day 1 to 9 measured after 366 days relative to vehicle-treated control; type: functional; outline: as §3
L1210 [31] = assay: Antitumor activity against mouse L1210 cells allografted in B6D2F1 mouse assessed as mean survival period at 100 ug/kg, ip tid administered on day 1 to 9 measured after 366 days relative to vehicle-treated control; type: functional; outline: as §3

SMILES: COC(=O)c1cc2c([nH]1)C(=O)C=C1N(C(=O)c3cc4cc(OC)c(OC)c(OC)c4[nH]3)CC3CC123 (stereo not given) [DUOCARMYCIN SA]
- IC50 (L1210 [1]; Mus musculus, L1210, 72 h): 0.1 nM

SMILES: O=C1Nc2cccc3c4c(cc(c23)O1)N(C(=O)c1cc2cc(NC(=O)c3cc5ccccc5[nH]3)ccc2[nH]1)C[C@H]4CCl
- Ratio IC50 [2]: 1.9
- IC50 [3]: 170 nM
- IC50 [4]: 320 nM
- IC50 (A549 [5]): 90 nM
- Ratio IC50 (A549 [6]): 1
- IC50 (A549 [7]): 90 nM

- Activity (Neurospora discreta [8]): Active
- Activity (Neurospora discreta [9]): inactive
SMILES: CC(C)(C)OC(=O)NOc1cc2c(c3ccccc13)[C@H](CCl)CN2C(=O)c1cc2cc(NC(=O)c3cc4ccccc4[nH]3)ccc2[nH]1

SMILES: CC(C)(C)OC(=O)N1C[C@H](CCl)c2c1cc1c3c(cccc23)C(=O)NO1
- IC50 (L1210 [1]; Mus musculus, L1210, 72 h): > 1000 nM

SMILES: O=C(Nc1ccc2[nH]c(C(=O)N3C[C@H](CCl)c4c3cc3c5c(cccc45)C(=O)NO3)cc2c1)c1cc2ccccc2[nH]1
- IC50 (L1210 [1]; Mus musculus, L1210, 72 h): 65 nM

SMILES: O=C(Nc1ccc2[nH]c(C(=O)N3C[C@@H](CCl)c4c3cc3c5c(cccc45)C(=O)NO3)cc2c1)c1cc2ccccc2[nH]1
- Activity (Neurospora discreta [10]): Active
- Activity (Neurospora discreta [11]): inactive
- fraction unbound [12]: < 0.05
- half-life [13]: > 48 h
- IC50 (L1210 [1]; Mus musculus, L1210, 72 h): 0.3 nM

SMILES: CN1Oc2cc3c(c4cccc(c24)C1=O)[C@H](CCl)CN3C(=O)c1cc2cc(NC(=O)c3cc4ccccc4[nH]3)ccc2[nH]1
- Activity (Neurospora discreta [14]): inactive
- half-life [15]: > 672 h
- half-life [16]: > 168 h
- fraction unbound [17]: < 0.05
- Stability [18]: Unstable
- Stability [19]: Unstable
- half-life [13]: > 48 h
- half-life [20]: > 72 h
- Ratio IC50 [2]: 10
- IC50 [3]: 35 nM
- IC50 [4]: 350 nM
- IC50 (A549 [5]): 5 nM
- Ratio IC50 (A549 [6]): 5
- IC50 (A549 [7]): 25 nM
- Activity (Mus musculus [21]): Toxic
- T/C (L1210 [22]): >386
- T/C (L1210 [23]): >1500
- T/C (L1210 [24]): >1130
- T/C (L1210 [25]): >1142
- T/C (L1210 [26]): 159
- IC50 (L1210 [1]; Mus musculus, L1210, 72 h): 0.99 nM

SMILES: CC(C)(C)OC(=O)N1C[C@H]2C[C@@]23C1=CC(=O)c1ccccc13
- IC50 (L1210 [1]; l1210): 900 nM

SMILES: CNC(=O)c1cccc2c3c(cc(O)c12)N(C(=O)c1cc2cc(NC(=O)c4cc5ccccc5[nH]4)ccc2[nH]1)CC3CCl (racemic)
- Activity (Neurospora discreta [27]): Active
- IC50 (L1210 [1]; Mus musculus, L1210, 72 h): 0.073 nM

SMILES: CN1Oc2cc3c(c4cccc(c24)C1=O)[C@@H](CCl)CN3C(=O)OC(C)(C)C
- IC50 (L1210 [1]; Mus musculus, L1210, 72 h): > 1000 nM

SMILES: O=C(Nc1ccc2[nH]c(C(=O)N3C[C@@H](CCl)c4c3cc(O)c3ccccc43)cc2c1)c1cc2ccccc2[nH]1 [SECO-CBI-INDOLE]
- Activity (Neurospora discreta [28]): Active
- Activity (Mus musculus [29]): Toxic
- T/C (L1210 [25]): 17
- T/C (L1210 [30]): 21
- T/C (L1210 [31]): 36
- T/C (L1210 [26]): >284

SMILES: CN1Oc2cc3c(c4cccc(c24)C1=O)[C@@H](CCl)CN3C(=O)c1cc2cc(NC(=O)c3cc4ccccc4[nH]3)ccc2[nH]1
- IC50 (L1210 [1]; Mus musculus, L1210, 72 h): 740 nM

SMILES: O=C(Nc1ccc2[nH]c(C(=O)N3CC(CCl)c4c3cc(O)c3ccccc43)cc2c1)c1cc2ccccc2[nH]1 (stereo not given)
- IC50 (L1210 [1]; Mus musculus, L1210, 72 h): 0.9 nM

SMILES: COc1c(O)c2c(c3cc(C(=O)N4CCc5c4c(O)c(OC)c4[nH]c(C(=O)N6CC7CC78C6=CC(=O)c6[nH]cc(C)c68)cc54)[nH]c13)CCN2C(N)=O (stereo not given) [CC-1065]
- IC50 (L1210 [1]; Mus musculus, L1210, 72 h): 0.02 nM
